These results are taken from ChEMBL document CHEMBL4622927, “6,6'-Aryl trehalose analogs as potential Mincle ligands” (Bioorg Med Chem, 2020).

Structures are written as SMILES. The source made the active and inactive calls. The calls are words filed in the database; no cut-off is given here.

For one test, the system named is PBMC. The test is described as follows: Induction of IL-6 production in human PBMC measured after 18 to 24 hrs at 0.01 to 100 uM by ELISA. The format is functional, cell-based. An outline of the steps: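 Freshly Ficoll-isolated PBMCs from healthy adult donors, in RPMI with 5% autologous plasma and counted as viable cells by trypan blue, added to wells with compounds serially diluted in ethanol and dried on. Incubation 18–24 h at 37 °C/5% CO2. Supernatant IL-6 measured by ELISA, read at 450 nm; n=3 independent donors, mean ± SEM.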

The target of test [1] is T1, C-type lectin domain family 4 member E (Homo sapiens) (UniProt Q9ULY5).
T1 sequence (whole entry): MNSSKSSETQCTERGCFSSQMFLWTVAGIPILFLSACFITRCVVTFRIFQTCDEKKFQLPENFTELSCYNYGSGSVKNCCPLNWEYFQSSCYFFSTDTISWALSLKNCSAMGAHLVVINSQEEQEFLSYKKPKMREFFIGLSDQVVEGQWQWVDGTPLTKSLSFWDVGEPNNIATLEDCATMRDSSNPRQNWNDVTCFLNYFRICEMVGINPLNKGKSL
Put plainly: Agonist activity at human Mincle receptor expressed in HEK cells cotransfected with NF-kappaB SEAP reporter gene assessed as increase in production of SEAP measured after 18 to 24 hrs by SEAP reporter gene-based spectrophotometric method. The format is cell-based. An outline of the steps: (§1)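 Compounds serially diluted in EtOH; 10x final concentration coated on well bottoms and solvent evaporated >1 h. HEK-Blue hMincle cells with NF-κB-driven SEAP reporter, grown in DMEM/10% FBS with blasticidin, puromycin and CLR selection, added at 3 × 10^5 cells/well. 18–24 h at 37 °C. HEK-Blue Detection, OD 620–655 nm, fold change over vehicle; n=3. HEK null cells as counter-screen.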

The target in test [2] is T1, C-type lectin domain family 4 member E (Homo sapiens). Put plainly: Agonist activity at human Mincle receptor expressed in HEK cells cotransfected with NF-kappaB SEAP reporter gene assessed as increase in production of SEAP at 20 uM measured after 18 to 24 hrs by SEAP reporter gene-based spectrophotometric method. The class given is cell-based. An outline of the steps:
as §1

In the case of `COc1ccc(C(F)(F)F)cc1C(=O)OC[C@H]1O[C@H](O[C@H]2O[C@H](COC(=O)c3cc(C(F)(F)F)ccc3OC)[C@@H](O)[C@H](O)[C@H]2O)[C@H](O)[C@@H](O)[C@@H]1O`, the outcome in the test with PBMC was inactive. The Activity entry in test [1] is “Dose-dependent effect”.

Regarding `O=C(OC[C@H]1O[C@H](O[C@H]2O[C@H](COC(=O)c3c(C(F)(F)F)cccc3C(F)(F)F)[C@@H](O)[C@H](O)[C@H]2O)[C@H](O)[C@@H](O)[C@@H]1O)c1c(C(F)(F)F)cccc1C(F)(F)F`, the outcome in the test on PBMC was Active. In addition, the Activity entry in test [1] is “Dose-dependent effect”.

For `O=C(OC[C@H]1O[C@H](O[C@H]2O[C@H](COC(=O)c3cc([N+](=O)[O-])cc([N+](=O)[O-])c3)[C@@H](O)[C@H](O)[C@H]2O)[C@H](O)[C@@H](O)[C@@H]1O)c1cc([N+](=O)[O-])cc([N+](=O)[O-])c1`, the result in the test on PBMC was Active.

As to `CCCCCCCCCCCCCCCCCCCCCC(=O)OC[C@H]1O[C@H](O[C@H]2O[C@H](COC(=O)CCCCCCCCCCCCCCCCCCCCC)[C@@H](O)[C@H](O)[C@H]2O)[C@H](O)[C@@H](O)[C@@H]1O`, in test [1], the Activity result was “Dose-dependent effect”.

On to `O=C(OC[C@H]1O[C@H](O[C@H]2O[C@H](COC(=O)c3cc(C(F)(F)F)ccc3O)[C@@H](O)[C@H](O)[C@H]2O)[C@H](O)[C@@H](O)[C@@H]1O)c1cc(C(F)(F)F)ccc1O`, for which the result with PBMC was inactive.

With `O=C(OC[C@H]1O[C@H](O[C@H]2O[C@H](COC(=O)c3cccc(C(F)(F)F)c3O)[C@@H](O)[C@H](O)[C@H]2O)[C@H](O)[C@@H](O)[C@@H]1O)c1cccc(C(F)(F)F)c1O`, the outcome with PBMC was inactive.

For `Cc1ccc(C(=O)OC[C@H]2O[C@H](O[C@H]3O[C@H](COC(=O)c4ccc(C)cc4C(F)(F)F)[C@@H](O)[C@H](O)[C@H]3O)[C@H](O)[C@@H](O)[C@@H]2O)c(C(F)(F)F)c1`, in the test with PBMC, the outcome was inactive.

Turning to `O=C(Cc1ccccc1C(F)(F)F)OC[C@H]1O[C@H](O[C@H]2O[C@H](COC(=O)Cc3ccccc3C(F)(F)F)[C@@H](O)[C@H](O)[C@H]2O)[C@H](O)[C@@H](O)[C@@H]1O`, the outcome in the test on PBMC was inactive. Besides, in test [2], the result was Active.

As for `COc1ccc(C(=O)OC[C@H]2O[C@H](O[C@H]3O[C@H](COC(=O)c4ccc(OC)cc4C(F)(F)F)[C@@H](O)[C@H](O)[C@H]3O)[C@H](O)[C@@H](O)[C@@H]2O)c(C(F)(F)F)c1`, the result in the test with PBMC was inactive.

For `O=C(OC[C@H]1O[C@H](O[C@H]2O[C@H](COC(=O)c3ccccc3C(F)(F)F)[C@@H](O)[C@H](O)[C@H]2O)[C@H](O)[C@@H](O)[C@@H]1O)c1ccccc1C(F)(F)F`, the result in the test with PBMC was Active. The Activity entry in test [1] is “Dose-dependent effect”.
